The record followed here is ChEMBL document CHEMBL5370602, “Structure-Based Design of a Lead Compound Derived from Natural Schweinfurthins with Antitumor Properties That Target Oxysterol-Binding Protein” (J Med Chem, 2023).

SMILES strings stand for the structures. Activity calls are given as the source filed them. The calls are words filed in the database; no cut-off is given here.

One data set has as its target mTORC2 (Homo sapiens) (UniProt P42345+Q6R327+Q9BVC4+Q9BPZ7). Nature of the data set: Inhibition of mTORC2 signalling in human U-87 MG cells assessed as decrease in AKT phosphorylation at S473 residue at 0.05 to 1 uM incubated for 48 hrs by Western blot analysis. Format: cell-based. In short, it runs like this:
(§1)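 U-87 MG cells cultured two days, then exposed 48 h to increasing doses. Lysed in RIPA with protease inhibitors; 5 µg protein run on 4-20% SDS gels and transferred to PVDF. Probed for phospho/total AKT, S6, S6K, P62 and LC3, detected by ECL. Band intensities normalized to β-actin.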
In general terms: Immunoblotting shows a protein as a band on a membrane.

Data set [1] concerns the target T1, mTORC1 (Homo sapiens) (UniProt P42345+Q8N122+Q9BVC4). The experiment in a line: Inhibition of mTORC1 signalling in human U-87 MG cells assessed as decrease in S6K phosphorylation at T389 residue at 0.05 to 1 uM incubated for 48 hrs by Western blot analysis. Format: cell-based. The method, boiled down: as §1
For data set [2], the target named is T1, mTORC1 (Homo sapiens). The experiment in a line: Inhibition of mTORC1 signalling in human U-87 MG cells assessed as decrease in S6 phosphorylation at S240/244 residue at 0.05 to 1 uM incubated for 48 hrs by Western blot analysis. In kind it is cell-based. In short, it runs like this:
as §1

In data set [3] the test system is U-87 MG. Nature of the data set: Induction of autophagy in human U-87 MG cells assessed as increase in LC3II expression at 0.05 to 1 uM incubated for 48 hrs by Western blot analysis. In kind it is functional, cell-based. As to conditions: U-87MG ATCC. The method, boiled down:
as §1

A short description of data set [4]: Metabolic stability in mouse plasma assessed as compound remaining at 5 uM and measured after 120 mins by UPLC-MS/MS analysis. As to conditions: read-out: Stability. Format: ADME, cell-free. The method, boiled down: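 Male mouse plasma at 37 °C with compound added from a 5 µM solution […]. Sampled at 0, 15, 30, 45, 60 and 120 min, quenched with acetonitrile and read by LC-MS/MS (MRM) in duplicate. Procaine positive control. Remaining % and t1/2 derived from MRM area relative to t = 0.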

In data set [5] the target is T2, Oxysterol-binding protein 1 (Homo sapiens) (UniProt P22059).
T2 sequence (whole entry): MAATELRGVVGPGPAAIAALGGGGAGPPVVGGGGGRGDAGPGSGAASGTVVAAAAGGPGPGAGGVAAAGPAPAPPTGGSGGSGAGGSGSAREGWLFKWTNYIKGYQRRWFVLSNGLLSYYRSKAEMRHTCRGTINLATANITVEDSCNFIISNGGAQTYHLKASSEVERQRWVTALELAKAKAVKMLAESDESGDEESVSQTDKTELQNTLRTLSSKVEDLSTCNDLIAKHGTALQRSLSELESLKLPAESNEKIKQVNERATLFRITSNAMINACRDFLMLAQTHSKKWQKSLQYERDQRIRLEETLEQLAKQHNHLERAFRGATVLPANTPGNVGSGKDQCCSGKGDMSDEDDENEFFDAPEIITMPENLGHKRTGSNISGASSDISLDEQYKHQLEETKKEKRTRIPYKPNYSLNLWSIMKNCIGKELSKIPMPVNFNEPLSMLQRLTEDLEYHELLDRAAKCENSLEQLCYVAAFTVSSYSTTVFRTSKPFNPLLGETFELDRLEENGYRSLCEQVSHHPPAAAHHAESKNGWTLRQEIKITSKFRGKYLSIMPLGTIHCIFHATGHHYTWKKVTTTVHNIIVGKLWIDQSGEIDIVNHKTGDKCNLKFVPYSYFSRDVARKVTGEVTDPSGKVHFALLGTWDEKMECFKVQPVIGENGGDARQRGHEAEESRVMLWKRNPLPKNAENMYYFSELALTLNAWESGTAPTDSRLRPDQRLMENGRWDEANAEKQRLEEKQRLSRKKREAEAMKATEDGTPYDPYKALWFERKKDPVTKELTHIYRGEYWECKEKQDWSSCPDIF
Nature of the data set: Inhibition of human OSBP in human hTERT-RPE1 cells co-transfected with GFP-P4MSidM and TagBFP-betaGalT1 assessed as half life for inhibition of PI4P transfer by OBSP by immunofluorescence analysis. Format: cell-based. In short, it runs like this:
(§2)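 hTERT-RPE-1 cells electroporated with GFP-P4M^SidM (PI4P probe) and TagBFP-βGalT1, plated 18-24 h. Timelapse confocal imaging at 37 °C after compound addition, with P4M-GFP intensity at the TGN tracked over time and compared before and 50 min after addition. Mean of 4 to 6 independent experiments ± SEM.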

Data set [6] has as its target T2, Oxysterol-binding protein 1 (Homo sapiens). The experiment in a line: Inhibition of human OSBP in human hTERT-RPE1 cells assessed as increase in OSBP recruitment at TGN and measured after 10 mins by confocal microscopy. Format: cell-based.
A short description of data set [7]: Metabolic stability in mouse liver microsomes assessed as intrinsic clearance at 2.5 uM and measured upto 45 mins in presence of NADPH by LC-MS/MS analysis. Format: ADME, Microsome. As to conditions: read-out: CLH.
Data set [8] deals with T2, Oxysterol-binding protein 1 (Homo sapiens). Nature of the data set: Inhibition of human OSBP in human hTERT-RPE1 cells assessed as increase in OSBP recruitment at TGN and measured after 4 hrs by confocal microscopy. Format: cell-based.
Data set [9] addresses T3, Oxysterol-binding protein 1 (Homo sapiens, UniProt P22059).
T3 sequence (P22059 whole entry): T2 sequence (whole entry)
The experiment in a line: Inhibition of human C-terminal 6-His tagged OSBP ORD domain (401 to 807 residues) expressed in baculovirus-infected Sf9 cells assessed as reduction in DHE transfer from liposome (Le mimicking ER) to liposome (Lg mimicking golgi) with compound by FRET assay. The method, boiled down:
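Purified human OSBP ORD (401-807, C-terminal 6×His) from baculovirus-infected Sf9 cells, used in a DHE sterol transfer fluorescence assay. Signal corrected for compound fluorescence. Kinetics fitted linearly or by ΔF = ΔFmax(1 − e^−kt) to give apparent k, which was plotted against compound concentration. Ki from a quadratic (tight binders) or hyperbolic equation, three independent experiments.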

A further data set has as its system A549. The experiment in a line: Antiproliferative activity against human A549 cells assessed as inhibition of cell proliferation incubated for 72 hrs by CellTiter-Glo luminescent assay. Format: functional, cell-based. As to conditions: A549, 72 h. The method, boiled down: (§3)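 A549 in RPMI 1640 and U-87MG in DMEM, each with 10% FCS and 1% glutamine, at 37 °C and 5% CO₂. Cells seeded at 3000/well, dosed the next day, treated 72 h. Viability read by CellTiter-Glo luminescence with DMSO-treated cells set to 100%. IC50 taken from survival curves over three independent experiments.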
A general note: ATP-based viability assays read luminescence as a measure of living cells.

A short description of data set [10]: Metabolic stability in mouse liver microsomes assessed as compound remaining at 2.5 uM and measured after 45 mins in absence of NADPH by LC-MS/MS analysis. Particulars: read-out: Stability. Format: ADME, Microsome. In general terms: Liver microsomes are vesicles of endoplasmic reticulum, rich in cytochrome P450 enzymes.
For data set [11], the system named is U-87 MG. Nature of the data set: Antiproliferative activity against human U-87 MG cells assessed as inhibition of cell proliferation incubated for 72 hrs by CellTiter-Glo luminescent assay. In kind it is functional, cell-based, U-87MG ATCC. The method, boiled down:
as §3

The target in data set [12] is T2, Oxysterol-binding protein 1 (Homo sapiens). Nature of the data set: Inhibition of human OSBP in human hTERT-RPE1 cells co-transfected with GFP-P4MSidM and TagBFP-betaGalT1 assessed as increase in PI4P at TGN by measuring GFP-P4M fluorescence and measured after 50 mins by immunofluorescence analysis. In kind it is cell-based. The method, boiled down:
as §2

A short description of data set [13]: Metabolic stability in mouse liver microsomes assessed as compound remaining at 2.5 uM and measured after 45 mins in presence of NADPH by LC-MS/MS analysis. In kind it is ADME, Microsome. Particulars: read-out: Stability.
Data set [14] has as its system U-87 MG. Nature of the data set: Induction of autophagy in human U-87 MG cells assessed as decrease in P62 expression at 0.05 to 1 uM incubated for 48 hrs by Western blot analysis. Format: functional, cell-based. Particulars: U-87MG ATCC. The method, boiled down: as §1
Data set [15] concerns U-87 MG. The experiment in a line: Induction of autophagy in human U-87 MG cells assessed as decrease in LC3I expression at 0.05 to 1 uM incubated for 48 hrs by Western blot analysis. In kind it is functional, cell-based. As to conditions: U-87MG ATCC. The method, boiled down: as §1
The nature of data set [16]: Drug uptake in human hTERT-RPE1 cells assessed as drug co-localization with OSBP perinuclear region of cell incubated for 30 mins by immunofluorescence analysis. In kind it is ADME, cell-based. As to conditions: tert-rpe1, 0.5 h. The method, boiled down:
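hTERT-RPE-1 cells incubated 30 min with compound, then fixed (4% paraformaldehyde, 0.1% glutaraldehyde, 10 min), quenched with 50 mM NH₄Cl and permeabilized in saponin 0.05%/BSA 0.2%. Immunolabeled for OSBP and TGN-46. Compound imaged directly by UV-adapted widefield fluorescence (excitation 330, emission 410 nm).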

The nature of data set [17]: Antitumor activity in high alert medicated patient derived human GBM1 cells xenografted in immunodeficient nude mouse model assessed as change in tumor volume at 42 mg/kg,po QD for 5 days and measured after 11 days relative to control. Particulars: time 5 day.
Data set [18] can be described thus: Toxicity in immunodeficient nude mouse model xenografted with high alert medicated patient derived human GBM1 cells assessed as body weight change at 42 mg/kg,po QD for 5 days. In kind it is organism-based. Particulars: in vivo, 120 h, time 5 day. The method, boiled down:
(§4)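 Female athymic nude mice bearing subcutaneous GBM1-HAM PDX fragments (20 mm³); treatment began day 11 post-implant at tumour volumes 75-196 mm³, 10 per group. Compound i.p. daily in cyclodextrin vehicle (17 days alone, 27 days in combination); temozolomide 42 mg/kg p.o. daily for 5 days in PBS/glucose/Tween 80. Calliper volumes three times weekly; body weight and clinical signs monitored.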

A short description of data set [19]: Antitumor activity in high alert medicated patient derived human GBM1 cells xenografted in immunodeficient nude mouse model assessed as T/C ratio at 42 mg/kg,po QD for 5 days and measured from 9 to 11 days. As to conditions: time 5 day.
The nature of data set [20]: Toxicity in immunodeficient nude mouse model xenografted with high alert medicated patient derived human GBM1 cells assessed as clinical symptoms at 42 mg/kg,po QD for 5 days. As to conditions: in vivo, 120 h, time 5 day. Format: organism-based. The method, boiled down:
as §4

A short description of data set [21]: Antitumor activity in high alert medicated patient derived human GBM1 cells xenografted in immunodeficient nude mouse model assessed as tumor growth inhibition at 42 mg/kg,po QD for 5 days and measured from 9 to 11 days. Particulars: GBM1, 120 h.

One may read the Ki as a dissociation constant, usually derived from enzyme kinetics or from competition with a known ligand. For orientation: IC50 means the concentration at which inhibition is half-maximal. As to `CC(C)=CCc1c(O)cc(/C=C/c2cc(O)c3c(c2)C[C@@H]2C(C)(C)[C@H](O)CC[C@@]2(C)O3)cc1O` [SCHWEINFURTHIN G], the inhibition entry at mTORC2 (Homo sapiens), on mTORC1 (Homo sapiens) [1] and on mTORC1 (Homo sapiens) [2] was “Dose-Dependent Effect” each time. The Activity entry with U-87 MG [3], in the data set on U-87 MG [14] and in the data set on U-87 MG [15] was “Dose-Dependent Effect” each time. Moreover, the remaining at 2 h, 5 µM in data set [4] amounted to 100%. Also, the T1/2 in data set [5] was determined as 10 min. Moreover, the inhibition entry in [6] and in [12] was “Active” throughout. The microsomal CLint at 2.5 µM in [7] was found to be 90 µL/min/mg. Also, the inhibition result in data set [8] was “inactive”. In addition, the inhibitory constant (Ki) in [9] was below 1 nM. For the same molecule, the half-inhibitory concentration (IC50) amounted to 359 nM in the data set with A549 and 8 nM in the data set on U-87 MG [11]. The remaining at 0.75 h, 2.5 µM in data set [10] came out at 100%; in data set [13] it was 23%. Besides, in data set [16], the Drug uptake entry is “Active”.

The term T/C denotes the result in the treated group divided by that in the control group, in per cent. In the case of `Cn1nnc2c(C(N)=O)ncn2c1=O` [TEMOZOLOMIDE], the Activity in [17] is 546.69%; in [18], “Non-Toxic”; in data set [20], “Non-Toxic”. Besides, in data set [19], the T/C is listed as 62.43%. For the same molecule, the TGDI at 42 mg/kg in [21] amounted to 1.34%.
